# Laboratory results taken from publication PMC10835759 (RSC Advances, 2024).
# Legend:
# [1] = system: rat α-glucosidase; assay: Glycosidase inhibitory activity, enzymes from rat small intestines; format: biochemical; settings: rat small intestinal enzymes, at 100 μg mL^−1
# How it was run: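 Enzyme source: brush border membrane vesicles prepared from rat small intestine and suspended in 0.1 M maleate buffer, pH 6.0. Test compound in DMSO, diluted in maleate buffer to 10% DMSO (2.5% final). Substrate solutions in maleate buffer: maltose 74 mM, sucrose 74 mM, 7.4 mM for isomaltase. Mixture incubated at 37 °C for 30 min and stopped by boiling for 2 min. Glucose measured by the glucose-oxidase method.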
# [2] = molecular target: yeast glucosidase; settings: read-out: Ki, inhibitory activity against yeast glucosidase; cited from earlier work
# [3] = molecular target: rat intestinal sucrase (Rattus norvegicus, UniProt P23739); assay: Inhibitory effects on rat intestinal α-glucosidases: sucrase; format: biochemical; settings: for IC50: IC50 Sucrase, rat small intestinal brush border membrane vesicles, sucrose 74 mM, pH 6.0, 37 °C, 30 min; for inhibition (%) Sucrase: at 100 μg mL^−1 (26a: 297 μM, 26b: 271 μM, 26c and 27c: 341 μM, 28a: 326 μM, 28b: 296 μM, 28c: 380 μM)
# rat intestinal sucrase, sequence (P23739 whole entry): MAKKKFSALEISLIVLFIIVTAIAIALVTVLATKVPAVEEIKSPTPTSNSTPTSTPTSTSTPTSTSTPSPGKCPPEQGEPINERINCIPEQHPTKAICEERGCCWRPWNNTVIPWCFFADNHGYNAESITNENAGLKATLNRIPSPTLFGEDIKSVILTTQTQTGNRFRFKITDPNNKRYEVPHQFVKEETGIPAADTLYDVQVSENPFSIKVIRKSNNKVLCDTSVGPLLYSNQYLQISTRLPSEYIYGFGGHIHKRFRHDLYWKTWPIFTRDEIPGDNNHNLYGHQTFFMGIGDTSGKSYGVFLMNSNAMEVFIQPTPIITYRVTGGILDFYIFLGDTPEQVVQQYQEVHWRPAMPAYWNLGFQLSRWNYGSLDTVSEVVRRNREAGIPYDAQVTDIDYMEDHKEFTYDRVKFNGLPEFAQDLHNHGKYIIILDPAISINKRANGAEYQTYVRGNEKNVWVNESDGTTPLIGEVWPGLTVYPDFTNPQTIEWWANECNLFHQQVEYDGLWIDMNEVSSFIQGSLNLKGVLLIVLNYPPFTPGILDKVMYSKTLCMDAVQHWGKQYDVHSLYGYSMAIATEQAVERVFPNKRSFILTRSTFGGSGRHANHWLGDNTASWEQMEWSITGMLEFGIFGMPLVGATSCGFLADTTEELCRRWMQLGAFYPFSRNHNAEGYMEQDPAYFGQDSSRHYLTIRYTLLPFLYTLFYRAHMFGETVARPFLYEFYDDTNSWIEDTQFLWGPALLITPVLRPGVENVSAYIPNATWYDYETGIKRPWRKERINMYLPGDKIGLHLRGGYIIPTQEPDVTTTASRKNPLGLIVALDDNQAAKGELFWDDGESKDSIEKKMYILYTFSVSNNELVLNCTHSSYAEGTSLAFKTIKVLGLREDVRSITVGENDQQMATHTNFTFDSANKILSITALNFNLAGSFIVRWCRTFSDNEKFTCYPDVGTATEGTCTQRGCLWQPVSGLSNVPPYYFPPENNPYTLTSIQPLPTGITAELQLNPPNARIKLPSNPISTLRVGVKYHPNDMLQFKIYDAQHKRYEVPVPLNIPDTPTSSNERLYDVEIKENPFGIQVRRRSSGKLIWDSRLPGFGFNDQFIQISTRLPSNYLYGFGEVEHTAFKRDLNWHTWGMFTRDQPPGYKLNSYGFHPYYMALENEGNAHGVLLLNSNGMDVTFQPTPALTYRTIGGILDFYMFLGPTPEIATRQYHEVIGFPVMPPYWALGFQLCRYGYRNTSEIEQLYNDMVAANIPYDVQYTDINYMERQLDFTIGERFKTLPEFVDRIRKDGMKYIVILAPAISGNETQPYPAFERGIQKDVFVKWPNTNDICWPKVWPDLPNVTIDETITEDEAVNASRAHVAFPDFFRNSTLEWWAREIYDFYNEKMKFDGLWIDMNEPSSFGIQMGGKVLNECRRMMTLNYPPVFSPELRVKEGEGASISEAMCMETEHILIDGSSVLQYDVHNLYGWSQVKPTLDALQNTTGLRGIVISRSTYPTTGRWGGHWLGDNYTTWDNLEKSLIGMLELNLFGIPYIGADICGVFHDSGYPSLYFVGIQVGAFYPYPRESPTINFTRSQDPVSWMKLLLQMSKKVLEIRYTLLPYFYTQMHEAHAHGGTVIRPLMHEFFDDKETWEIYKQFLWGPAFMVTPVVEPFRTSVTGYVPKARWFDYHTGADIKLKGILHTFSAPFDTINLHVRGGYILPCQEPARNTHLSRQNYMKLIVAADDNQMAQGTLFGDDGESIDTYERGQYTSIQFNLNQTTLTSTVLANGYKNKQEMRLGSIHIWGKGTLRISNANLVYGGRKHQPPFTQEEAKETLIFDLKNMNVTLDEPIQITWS
# [4] = molecular target: rat intestinal isomaltase (Rattus norvegicus, UniProt P23739); assay: Inhibitory effects on rat intestinal α-glucosidases: isomaltase; format: biochemical; settings: at 100 μg mL^−1 (26a: 297 μM, 26b: 271 μM, 26c and 27c: 341 μM, 28a: 326 μM, 28b: 296 μM, 28c: 380 μM)
# rat intestinal isomaltase, sequence (P23739 whole entry): as above
structure (smiles),measurement,setting,value
"O=S(=O)([O-])O[C@@H](CO)[C@H](O)C[S@+]1C[C@@H](O)[C@H](O)[C@H]1CO [Salacinol (1), salacinol, reference compound]","inhibitory activity against maltase, sucrase and isomaltase (in words)",[1],effectively inhibited
same,Ki,[2],14 µM
"[O-][C@@H](CO)[C@H](O)C[S@+]1C[C@@H](O)[C@H](O)[C@H]1CO [Neosalacinol (4), neosalacinol, reference compound]","inhibitory activity against maltase, sucrase and isomaltase (in words)",[1],effectively inhibited
same,IC50,[3],1.4 µM
"OCC[S+](C[C@@H](O)[C@@H](O)CO)C(CO)CO.[Cl-] (single isomer, unassigned) [Compound 26c]",inhibition (%) Isomaltase,[4],5.9%
same,"inhibitory activity against maltase, sucrase and isomaltase (in words)",[1],hardly inhibited
same,IC50,[3],> 341 µM
same,inhibition (%) Sucrase,[3],3.2%
"OCC[S+](C[C@@H](O)CO)C[C@@H](O)[C@@H](O)CO.[Cl-] (stereo partly drawn) [Compound 27c, [(S)-2,3-Dihydroxypropyl] (2-hydroxyethyl) ((2S,3S)-2,3,4-trihydroxybutyl) sulfonium chloride]",inhibition (%) Isomaltase,[4],−2.3%
same,"inhibitory activity against maltase, sucrase and isomaltase (in words)",[1],negligible
same,IC50,[3],> 341 µM
same,inhibition (%) Sucrase,[3],4.4%
"OCC[S+](CCO)C[C@@H](O)[C@@H](O)CO.[Cl-] [Compound 28c, Di(2-hydroxyethyl) [(2S,3S)-2,3,4-trihydroxybutyl] sulfonium chloride]",inhibition (%) Isomaltase,[4],−0.9%
same,"inhibitory activity against maltase, sucrase and isomaltase (in words)",[1],lost considerable activity
same,IC50,[3],> 380 µM
same,inhibition (%) Sucrase,[3],2.6%
